Assay results published in ChEMBL document CHEMBL2034938, “Convenient synthesis of novel geiparvarin analogs with potential anti-cancer activity via click chemistry” (Eur J Med Chem, 2012).

Assays:
[1] = Cytotoxicity against human QGY7701 cells by after 48 hrs by MTT assay; type: functional, cell-based; conditions: QGY7701, 48 h
How it was run: (§1)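 MTT assay; cell lines obtained from Shanghai Institute of Biological Sciences, CAS. Compounds in DMSO stock (10 g/L), diluted in medium just before use. Cells seeded at 8000/well; compound added 24 h later, in duplicate. After 48 h at 37 °C, 5% CO₂, MTT (5 mg/mL in PBS) added for 4 h. Formazan dissolved in DMSO; absorbance read at 570 nm. IC50 taken as the concentration giving 50% growth inhibition.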

A549 [2] = test: Cytotoxicity against human A549 cells by after 48 hrs by MTT assay; type: functional, cell-based; conditions: A549, 48 h; how it was run: as §1
HeLa = test: Cytotoxicity against human HeLa cells by after 48 hrs by MTT assay; type: functional, cell-based; how it was run: as §1
SW480 = test: Cytotoxicity against human SW480 cells by after 48 hrs by MTT assay; type: functional, cell-based; conditions: SW480, 48 h; how it was run: as §1
MDA-MB-231 = test: Cytotoxicity against human MDA-MB-231 cells by after 48 hrs by MTT assay; type: functional, cell-based; conditions: MDA-MB-231, 48 h; how it was run: as §1
[3] = Cytotoxicity against human L02 cells by after 48 hrs by MTT assay; type: cell-based; conditions: L02, 48 h; how it was run: as §1
SGC-7901 = test: Cytotoxicity against human SGC7901 cells by after 48 hrs by MTT assay; type: functional, cell-based; conditions: SGC-7901, 48 h; how it was run: as §1
A549 [4] = test: Induction of apoptosis in human A549 cells assessed as early apoptotic cells at 1 uM after 48 hrs by annexinV/propidium iodide staining-based flow cytometric analysis ( Rvb = 0.15%); type: functional
A549 [5] = test: Induction of apoptosis in human A549 cells assessed as late apoptotic cells at 2 uM after 48 hrs by annexinV/propidium iodide staining-based flow cytometric analysis (reference value: 0.16%); type: functional
A549 [6] = test: Induction of apoptosis in human A549 cells assessed as late apoptotic cells at 1 uM after 48 hrs by annexinV/propidium iodide staining-based flow cytometric analysis (reference value: 0.16%); type: functional
A549 [7] = test: Induction of apoptosis in human A549 cells assessed as viable cells at 8 uM after 48 hrs by annexinV/propidium iodide staining-based flow cytometric analysis ( Rvb = 95.96%); type: functional; conditions: A549, 48 h, read-out: Activity
A549 [8] = test: Induction of apoptosis in human A549 cells assessed as late apoptotic cells at 8 uM after 48 hrs by annexinV/propidium iodide staining-based flow cytometric analysis (reference value: 0.16%); type: functional
A549 [9] = test: Induction of apoptosis in human A549 cells assessed as early apoptotic cells at 8 uM after 48 hrs by annexinV/propidium iodide staining-based flow cytometric analysis ( Rvb = 0.15%); type: functional
A549 [10] = test: Induction of apoptosis in human A549 cells assessed as viable cells at 1 uM after 48 hrs by annexinV/propidium iodide staining-based flow cytometric analysis ( Rvb = 95.96%); type: functional; conditions: A549, 48 h, read-out: Activity
A549 [11] = test: Induction of apoptosis in human A549 cells assessed as late apoptotic cells at 4 uM after 48 hrs by annexinV/propidium iodide staining-based flow cytometric analysis (reference value: 0.16%); type: functional
A549 [12] = test: Induction of apoptosis in human A549 cells assessed as necrotic cells at 2 uM after 48 hrs by annexinV/propidium iodide staining-based flow cytometric analysis (reference value: 3.72%); conditions: A549, 48 h
A549 [13] = test: Induction of apoptosis in human A549 cells assessed as early apoptotic cells at 2 uM after 48 hrs by annexinV/propidium iodide staining-based flow cytometric analysis ( Rvb = 0.15%); type: functional
A549 [14] = test: Induction of apoptosis in human A549 cells assessed as viable cells at 2 uM after 48 hrs by annexinV/propidium iodide staining-based flow cytometric analysis ( Rvb = 95.96%); type: functional; conditions: A549, 48 h, read-out: Activity
A549 [15] = test: Induction of apoptosis in human A549 cells assessed as early apoptotic cells at 4 uM after 48 hrs by annexinV/propidium iodide staining-based flow cytometric analysis ( Rvb = 0.15%); type: functional
A549 [16] = test: Induction of apoptosis in human A549 cells assessed as necrotic cells at 8 uM after 48 hrs by annexinV/propidium iodide staining-based flow cytometric analysis (reference value: 3.72%); conditions: A549, 48 h
A549 [17] = test: Induction of apoptosis in human A549 cells assessed as viable cells at 4 uM after 48 hrs by annexinV/propidium iodide staining-based flow cytometric analysis ( Rvb = 95.96%); type: functional; conditions: A549, 48 h, read-out: Activity
A549 [18] = test: Induction of apoptosis in human A549 cells assessed as necrotic cells at 4 uM after 48 hrs by annexinV/propidium iodide staining-based flow cytometric analysis (reference value: 3.72%); conditions: A549, 48 h

Row | SMILES | IC50 [1] | IC50 (A549 [2]) | IC50 (HeLa) | IC50 (SW480) | IC50 (MDA-MB-231) | IC50 [3] | IC50 (SGC-7901) | further results
1 | N#Cc1ccc(Cn2cc(COc3ccc4c(=O)ccoc4c3)nn2)cc1 | > 100 µM | > 100 µM | > 100 µM | > 100 µM | > 100 µM | > 300 µM | > 100 µM | –
2 | O=c1ccoc2cc(OCc3cn(Cc4cccc(Cl)c4)nn3)ccc12 | 28.4 µM | 13.7 µM | > 100 µM | 12.9 µM | > 100 µM | > 300 µM | > 100 µM | –
3 | COc1ccc(Cn2cc(COc3ccc4c(=O)ccoc4c3)nn2)cc1 | 56.6 µM | 16.5 µM | 14.4 µM | 20.4 µM | > 100 µM | > 300 µM | > 100 µM | –
4 | O=c1ccoc2cc(OCc3cn(Cc4ccccc4Cl)nn3)ccc12 | 19.7 µM | > 100 µM | > 100 µM | 23.5 µM | – | > 300 µM | > 100 µM | –
5 | O=c1ccoc2cc(OCc3cn(Cc4ccc(Cl)cc4)nn3)ccc12 | 41.7 µM | > 100 µM | 37.6 µM | > 100 µM | > 100 µM | > 300 µM | > 100 µM | –
6 | O=c1ccoc2cc(OCc3cn(Cc4cccc([N+](=O)[O-])c4)nn3)ccc12 | 14.1 µM | 9.45 µM | 17.3 µM | > 100 µM | > 100 µM | > 300 µM | > 100 µM | Activity (A549 [4]): 8.07%; Activity (A549 [5]): 3.39%; Activity (A549 [6]): 3%; viability at 8 µM (A549 [7]): 70.6%; Activity (A549 [8]): 5.68%; Activity (A549 [9]): 21.54%; viability at 1 µM (A549 [10]): 86.7%; Activity (A549 [11]): 6.36%; necrotic cells at 2 µM (A549 [12]): 5.68%; Activity (A549 [13]): 10.87%; viability at 2 µM (A549 [14]): 80.1%; Activity (A549 [15]): 13.55%; necrotic cells at 8 µM (A549 [16]): 4.16%; viability at 4 µM (A549 [17]): 74.7%; necrotic cells at 4 µM (A549 [18]): 5.44%
7 | C#CCOc1ccc2c(=O)ccoc2c1 | 58.5 µM | > 100 µM | 64.7 µM | > 100 µM | > 100 µM | > 300 µM | > 100 µM | –
8 | O=c1ccoc2cc(OCc3cn(Cc4ccccc4)nn3)ccc12 | > 100 µM | > 100 µM | > 100 µM | 42.9 µM | > 100 µM | > 300 µM | > 100 µM | –
9 | Cc1cccc(Cn2cc(COc3ccc4c(=O)ccoc4c3)nn2)c1 | 22.4 µM | 20.3 µM | > 100 µM | 11.7 µM | 16 µM | > 300 µM | > 100 µM | –
10 | O=c1ccoc2cc(OCc3cn(Cc4cccc(Br)c4)nn3)ccc12 | 17.6 µM | > 100 µM | > 100 µM | > 100 µM | > 100 µM | > 300 µM | > 100 µM | –
11 | CC(C)(C)c1ccc(Cn2cc(COc3ccc4c(=O)ccoc4c3)nn2)cc1 | > 100 µM | > 100 µM | 17.6 µM | 28.8 µM | > 100 µM | > 300 µM | > 100 µM | –
12 | Cc1ccc(Cn2cc(COc3ccc4c(=O)ccoc4c3)nn2)cc1 | 68.5 µM | 50.7 µM | > 100 µM | 10.4 µM | > 100 µM | > 300 µM | > 100 µM | –
13 | Cc1ccccc1Cn1cc(COc2ccc3c(=O)ccoc3c2)nn1 | > 100 µM | > 100 µM | 15.3 µM | > 100 µM | > 100 µM | > 300 µM | > 100 µM | –
14 | O=c1ccoc2cc(OCc3cn(Cc4ccccc4Br)nn3)ccc12 | > 100 µM | > 100 µM | 14.5 µM | > 100 µM | > 100 µM | > 300 µM | > 100 µM | –
15 | O=c1[nH]cc(F)c(=O)[nH]1 [FLUOROURACIL] | – | – | – | – | – | 46.6 µM | 6.04 µM | –
16 | O=c1ccoc2cc(OCc3cn(Cc4ccccc4F)nn3)ccc12 | 36.9 µM | 10.8 µM | > 100 µM | 11.4 µM | – | > 300 µM | > 100 µM | –
17 | O=c1ccoc2cc(OCc3cn(Cc4ccc(Br)cc4)nn3)ccc12 | 96.4 µM | > 100 µM | > 100 µM | 37.5 µM | > 100 µM | > 300 µM | > 100 µM | –
18 | N#Cc1cccc(Cn2cc(COc3ccc4c(=O)ccoc4c3)nn2)c1 | 24.4 µM | 14.3 µM | > 100 µM | > 100 µM | > 100 µM | > 300 µM | > 100 µM | –
19 | O=c1ccoc2cc(OCc3cn(Cc4ccc(F)cc4)nn3)ccc12 | 14.4 µM | > 100 µM | 12 µM | 11.2 µM | > 100 µM | > 300 µM | > 100 µM | –
20 | O=c1ccoc2cc(OCc3cn(Cc4ccc([N+](=O)[O-])cc4)nn3)ccc12 | > 100 µM | > 100 µM | 25.7 µM | 19.3 µM | – | > 300 µM | > 100 µM | –
21 | O=c1ccoc2cc(OCc3cn(Cc4cccc(F)c4)nn3)ccc12 | > 100 µM | > 100 µM | 7.55 µM | > 100 µM | > 100 µM | > 300 µM | > 100 µM | –
